Legend:
Type in all cases: ADME, organism-based
[1] = Cmax in patient with end-stage renal failure undergoing hemodiafiltration at 4 mg/kg, iv after 2 hrs by LC/MS/MS analysis; parameters: dose 4 mg/kg, route intravenous; details: human, in vivo
Summary of the method: (§1)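 End-stage renal failure patients on 6-h Genius dialysis, hemodialysis or hemodiafiltration received a single 2-h iv infusion of 4 mg/kg. Venous plasma sampled before dosing and at 1, 2, 3, 4, 6 and 6.5 h from a site other than the infusion line, stored at −20°C. Quantified by LC-MS-MS against a 30 to 5,000 ng/ml calibration, analysed noncompartmentally.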

[2] = Cmax in patient with end-stage renal failure undergoing hemodialysis at 4 mg/kg, iv after 2 hrs by LC/MS/MS analysis; parameters: dose 4 mg/kg, route intravenous; details: human, in vivo; summary of the method: as §1
[3] = Terminal half life in human with normal renal function; details: in vivo, read-out: beta t1/2 (converted)
[4] = Cmax in patient with end-stage renal failure undergoing genius system-mediated dialysis at 4 mg/kg, iv after 2 hrs by LC/MS/MS analysis; parameters: dose 4 mg/kg, route intravenous; details: human, in vivo; summary of the method: as §1

With `C[C@@H](c1ncncc1F)[C@](O)(Cn1cncn1)c1ccc(F)cc1F` [VORICONAZOLE] the Cmax [1] was 1900 ng/mL, the Cmax [2] was 1700 ng/mL and the half-life [3] was 7 h. For the same molecule, the Cmax [4] was 1800 ng/mL.

Reference: ChEMBL document CHEMBL1629681 (Antimicrob Agents Chemother, 2010)
